# Laboratory results as given in ChEMBL document CHEMBL3352049, “Taxanes with high potency inducing tubulin assembly overcome tumoural cell resistances” (Bioorg Med Chem, 2014).
# Calls of active or inactive are those of the source. The calls are words filed in the database; no cut-off is given here.
# Columns and labels:
# A2780 [1] = assay: Cytotoxicity against human A2780 cells by MTT assay; assay type: functional, cell-based
# [2] = Cytotoxicity against human A2780AD cells by MTT assay; assay type: functional, cell-based; settings: A2780 ADR
# [3] = Cytotoxicity against human MCF7/R cells by MTT assay; assay type: functional, cell-based; settings: MCF7R
# HeLa [4] = assay: Cytotoxicity against human HeLa cells by MTT assay; assay type: functional, cell-based
# Method in brief: (§1)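 MTT assay run as a modified version of an earlier method. IC50 in nM is the mean ± SEM of three independent assays. Relative resistance is the IC50 in the resistant line (1A9 tubulin mutants, or βIII-transfected HeLa) divided by the IC50 in the parental line (1A9 or HeLa).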
# HeLa [5] = assay: Cytotoxicity against human HeLa cells transfected with wild-type tubulin beta3 by MTT assay; assay type: functional, cell-based; method in brief: as §1
# 1A9 [6] = assay: Cytotoxicity against human 1A9 cells by MTT assay; assay type: functional, cell-based; method in brief: as §1
# [7] = Cytotoxicity against human 1A9PTX10 cells by MTT assay; assay type: functional, cell-based; settings: 1A9/ptx-10; method in brief: as §1
# [8] = Cytotoxicity against human 1A9PTX22 cells by MTT assay; assay type: functional, cell-based; settings: 1A9/ptx-22; method in brief: as §1
# [9] = Cytotoxicity against human 1A9/A8 cells by MTT assay; assay type: functional, cell-based; method in brief: as §1
# A549 [10] = assay: Effect on microtubule cytoskeleton in human A549 cells assessed as induction of micronuleated cells with short microtubules in cytoplasm at 60 to 120 nM after 24 hrs by immunofluorescence assay; assay type: cell-based
# Method in brief: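 A549 cells were grown overnight on coverslips, then given DMSO vehicle or ligand (60 or 120 nM) for 24 h. Cells were permeabilized with Triton X-100 and fixed in 3.7% formaldehyde. Microtubules were stained with DM1A α-tubulin antibody and DNA with Hoechst 33342. Preparations were viewed by epifluorescence microscopy.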
# A2780 [11] = assay: Cell cycle arrest at G2/M phase in human A2780 cells at 30 nM after 20 hrs by flow cytometry; assay type: functional, cell-based
# A2780 [12] = assay: Cell cycle arrest at G2/M phase in human A2780 cells at 60 nM after 20 hrs by flow cytometry; assay type: functional, cell-based
# [13] = Cell cycle arrest at G2/M phase in human A2780AD cells at 30 nM after 20 hrs by flow cytometry; assay type: functional, cell-based; settings: A2780 ADR
# [14] = Cell cycle arrest at G2/M phase in human A2780AD cells at 60 nM after 20 hrs by flow cytometry; assay type: functional, cell-based; settings: A2780 ADR
# A549 [15] = assay: Cell cycle arrest at G2/M phase in human A549 cells at 30 nM after 20 hrs by flow cytometry; assay type: functional, cell-based
# A549 [16] = assay: Cell cycle arrest at G2/M phase in human A549 cells at 60 nM after 20 hrs by flow cytometry; assay type: functional, cell-based
# Tubulin (Bos taurus) = Tubulin (Bos taurus) (UniProt Q6B856+Q862L2+Q862F3); assay: Induction of calf brain tubulin polymerization assessed as tubulin concentration required to form microtubules by electron microscopy
# Method in brief: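 Critical tubulin concentration found by centrifugation and quantification of the polymer formed. Polymers adsorbed onto formvar/carbon-coated copper grids, stained with 1% uranyl acetate, and viewed by electron microscopy at 100 kV.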
# microtubule (Bos taurus) [17] = assay: Binding affinity to paclitaxel site of microtubule (Bos taurus) after 30 mins at 26 degC by epothilone B displacement method
# microtubule (Bos taurus) [18] = assay: Binding affinity to paclitaxel site of microtubule (Bos taurus) after 30 mins at 30 degC by epothilone B displacement method
# microtubule (Bos taurus) [19] = assay: Binding affinity to paclitaxel site of microtubule (Bos taurus) after 30 mins at 35 degC by epothilone B displacement method
# microtubule (Bos taurus) [20] = assay: Binding affinity to paclitaxel site of microtubule (Bos taurus) after 30 mins at 40 degC by epothilone B displacement method
# [21] = Resistance ratio of IC50 for human A2780AD cells to IC50 for human A2780 cells; assay type: functional, A2780 ADR
# HeLa [22] = assay: Resistance ratio of IC50 for human HeLa cells transfected with wild-type tubulin beta3 to IC50 for human HeLa cells; assay type: functional
# Method in brief: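 Relative resistance is the IC50 in HeLa cells transfected with wild-type βIII-tubulin divided by the IC50 in parental HeLa cells. Each IC50 (nM) is the mean ± SEM of three independent assays.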
# 1A9 [23] = assay: Resistance ratio of IC50 for human 1A9PTX10 cells to IC50 for human 1A9 cells; assay type: functional
# Method in brief: (§2)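 Relative resistance is the IC50 in the 1A9 tubulin-mutant line divided by the IC50 in parental 1A9 ovarian carcinoma cells. Each IC50 (nM) is the mean ± SEM of three independent assays.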
# 1A9 [24] = assay: Resistance ratio of IC50 for human 1A9PTX22 cells to IC50 for human 1A9 cells; assay type: functional; method in brief: as §2
# 1A9 [25] = assay: Resistance ratio of IC50 for human 1A9/A8 cells to IC50 for human 1A9 cells; assay type: functional
# microtubule (Bos taurus) [26] = assay: Binding affinity to microtubule (Bos taurus) by STD NMR spectroscopy
# microtubule (Bos taurus) [27] = assay: Binding affinity to microtubule (Bos taurus) by TR-NOESY spectroscopy
# microtubule (Bos taurus) [28] = assay: Binding affinity to microtubule (Bos taurus) after 30 mins at 26 degC by flutax-2 displacement method
# microtubule (Bos taurus) [29] = assay: Binding affinity to microtubule (Bos taurus) after 30 mins at 27 degC by flutax-2 displacement method
# microtubule (Bos taurus) [30] = assay: Binding affinity to microtubule (Bos taurus) after 30 mins at 30 degC by flutax-2 displacement method
# microtubule (Bos taurus) [31] = assay: Binding affinity to microtubule (Bos taurus) after 30 mins at 32 degC by flutax-2 displacement method
# microtubule (Bos taurus) [32] = assay: Binding affinity to microtubule (Bos taurus) after 30 mins at 35 degC by flutax-2 displacement method
# microtubule (Bos taurus) [33] = assay: Binding affinity to microtubule (Bos taurus) after 30 mins at 37 degC by flutax-2 displacement method
# microtubule (Bos taurus) [34] = assay: Binding affinity to microtubule (Bos taurus) after 30 mins at 40 degC by flutax-2 displacement method
# microtubule (Bos taurus) [35] = assay: Binding affinity to microtubule (Bos taurus) after 30 mins at 42 degC by flutax-2 displacement method
SMILES,IC50 (A2780 [1]),IC50 [2],IC50 [3],IC50 (HeLa [4]),IC50 (HeLa [5]),IC50 (1A9 [6]),IC50 [7],IC50 [8],IC50 [9],Activity (A549 [10]),Activity (A2780 [11]),Activity (A2780 [12]),Activity [13],Activity [14],Activity (A549 [15]),Activity (A549 [16]),Activity (Tubulin (Bos taurus)),further results
CCC(=O)O[C@H]1C(=O)[C@@]2(C)[C@H]([C@H](OC(=O)c3cccc(OC)c3)[C@]3(O)C[C@H](OC(=O)[C@H](O)[C@H](C=C(C)C)NC(=O)OC(C)(C)C)C(C)=C1C3(C)C)[C@]1(OC(C)=O)CO[C@@H]1C[C@@H]2O,3.4 nM,10.5 nM,0.33 nM,5.7 nM,4.8 nM,3.3 nM,2.9 nM,4.9 nM,4 nM,Active,Active,Active,Active,Active,Active,Active,0.6 µM,Kb (microtubule (Bos taurus) [17]): 731 ×10⁷ /M; Kb (microtubule (Bos taurus) [18]): 545 ×10⁷ /M; Kb (microtubule (Bos taurus) [19]): 478 ×10⁷ /M; Kb (microtubule (Bos taurus) [20]): 318 ×10⁷ /M
CC(=O)O[C@@]12CO[C@@H]1C[C@H](O)[C@@]1(C)C(=O)[C@H](OC(=O)N(C)C)C3=C(C)[C@@H](OC(=O)[C@H](O)[C@H](C=C(F)F)NC(=O)OC(C)(C)C)C[C@@](O)([C@@H](OC(=O)c4ccccc4)[C@H]21)C3(C)C,3.5 nM,15.1 nM,4.3 nM,2.5 nM,3.5 nM,3.2 nM,5.25 nM,7 nM,4 nM,Active,Active,Active,Active,Active,Active,Active,0.3 µM,Ratio IC50 [21]: 4.3; Ratio IC50 (HeLa [22]): 1.4; Ratio IC50 (1A9 [23]): 1.6; Ratio IC50 (1A9 [24]): 2.2; Ratio IC50 (1A9 [25]): 1.2; Activity (microtubule (Bos taurus) [26]): Active; Activity (microtubule (Bos taurus) [27]): Active; Kb (microtubule (Bos taurus) [28]): 15 ×10⁷ /M; Kb (microtubule (Bos taurus) [29]): 14 ×10⁷ /M; Kb (microtubule (Bos taurus) [30]): 13 ×10⁷ /M; Kb (microtubule (Bos taurus) [31]): 13 ×10⁷ /M; Kb (microtubule (Bos taurus) [32]): 10 ×10⁷ /M; Kb (microtubule (Bos taurus) [33]): 10 ×10⁷ /M; Kb (microtubule (Bos taurus) [34]): 10 ×10⁷ /M; Kb (microtubule (Bos taurus) [35]): 8 ×10⁷ /M
